For 2 compounds, Emax and Activity results are on record in ChEMBL document CHEMBL2086388, “Antihyperglycemic effect of syringaldehyde in streptozotocin-induced diabetic rats” (2012).

Assay [1] concerns Rattus norvegicus. The experiment in a line: Antihyperglycemic activity in STZ-induced diabetic rats assessed as reduction in plasma glucose levels at 100 mg/kg, po. In kind it is functional.
Assay [2] deals with Rattus norvegicus. The experiment in a line: Antihyperglycemic activity in STZ-induced diabetic Wistar rats assessed as reduction in plasma glucose levels at 7.2 mg/kg, iv administered as bolus dose measured after 60 mins. In kind it is functional. The following applies: 1 h. A digest of the protocol:
(§1)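 Fasted rats made diabetic with STZ 60 mg/kg iv (plasma glucose ≥20 mmol/L plus polyuria) and used 2 weeks later. Compound dissolved in normal saline and given as an iv bolus over 1.8–7.2 mg/kg; controls got saline. Tail-vein plasma glucose measured at 60 min under pentobarbital 30 mg/kg ip. Activity = [(Gi−Gt)/Gi]×100%. n=8.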

The subject of assay [3] is Rattus norvegicus. The assay can be described thus: Antihyperglycemic activity in Wistar rats assessed as reduction in plasma glucose levels at 7.2 mg/kg, iv administered 30 mins prior to glucose challenge measured after 120 mins. The class given is functional, organism-based. Also on record: dose 7.2 mg/kg. The essentials:
(§2)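 IV glucose challenge in pentobarbital-anesthetized (30 mg/kg ip) Wistar rats. Compound 7.2 mg/kg or saline injected into the tail vein; 30 min later the 0-min sample was drawn. Glucose 60.0 mg/kg then given via the femoral vein. Tail-vein plasma glucose measured at 5–120 min and compared with the vehicle group at each time. n=8.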

The subject of assay [4] is Rattus norvegicus. The assay can be described thus: Antihyperglycemic activity in Wistar rats assessed as reduction in plasma glucose levels at 7.2 mg/kg, iv administered as bolus dose measured after 60 mins. The class given is functional. The arrangement: scale not given: the % may be the effect or the level left. The essentials:
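Normal fasted Wistar rats, n=8. Compound in saline given iv at 7.2 mg/kg. Tail-vein plasma glucose taken under pentobarbital anesthesia. Lowering expressed as percent decrease from the initial glucose value.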

The test system of assay [5] is Rattus norvegicus. The experiment in a line: Antihyperglycemic activity in iv dosed STZ-induced diabetic Wistar rats assessed as reduction in plasma glucose levels administered as bolus dose measured after 60 mins. The class given is functional, organism-based. A digest of the protocol:
as §1

In assay [6] the test system is Rattus norvegicus. The experiment in a line: Antihyperglycemic activity in Wistar rats assessed as reduction in plasma glucose levels at 7.2 mg/kg, iv administered 30 mins prior to glucose challenge measured after 30 mins. The class given is functional, organism-based. The arrangement: dose 7.2 mg/kg. A digest of the protocol: as §2
In assay [7] the test system is Rattus norvegicus. The assay can be described thus: Antihyperglycemic activity in STZ-induced diabetic Wistar rats assessed as reduction in plasma glucose levels at 1.8 mg/kg, iv administered as bolus dose measured after 60 mins. In kind it is functional. The arrangement: scale not given: the % may be the effect or the level left. A digest of the protocol:
as §1

Assay [8] concerns L6. The experiment in a line: Induction of glucose uptake in rat L6 cells after 60 mins by 2-NBDG fluorescence assay. In kind it is functional, cell-based. The essentials:
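Rat L6 cells grown 48 h, trypsinized, 1×10^6 cells/mL. Cells incubated in PBS with 0.2 mM 2-NBDG plus compound or vehicle, 37 °C, 60 min in the dark. Then washed three times with cold PBS. Fluorescence read at ex 488/em 520 nm. Eight experiments per group, means ± SEM.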

Assay [9] relates to Rattus norvegicus. The assay can be described thus: Antihyperglycemic activity in Wistar rats assessed as reduction in plasma glucose levels at 7.2 mg/kg, iv administered 30 mins prior to glucose challenge measured after 5 mins. In kind it is functional, organism-based. Also on record: dose 7.2 mg/kg. The essentials:
as §2

Assay [10] deals with Rattus norvegicus. The experiment in a line: Antidiabetic activity in STZ-induced diabetic Wistar rats assessed as increase in response to exogenous insulin at 7.2 mg/kg, iv tid for 3 days. Also on record: dose 7.2 mg/kg. In kind it is functional, organism-based. The essentials:
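STZ-diabetic rats (STZ 60 mg/kg iv, glucose ≥20 mmol/L, used 2 weeks later) first given long-acting human insulin 1 IU/kg once daily. Compound or saline then given iv three times daily for 3 days. Challenge was short-acting human insulin iv 0.1–1.0 IU/kg. Femoral-vein blood taken at 30 min for plasma glucose. n=8 per group, means ± SE.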

Calls of active or inactive are those of the source. No cut-off for these calls is given here.

Turning to `CN(C)C(=N)NC(=N)N` [METFORMIN], the Emax at 100 mg/kg in assay [1] turned out to be 32%.
As for `COc1cc(C=O)cc(OC)c1O` [SYRINGALDEHYDE], the Emax at 7.2 mg/kg in assay [2] is 31.3%. The result in assay [3] was inactive. The Activity in [4] is 25.93%; in assay [5] it was “Dose-dependent effect”; in assay [7] it was 11.08%; in [8] it was “Dose-dependent effect”. For the same compound, the result in assay [6], in [9] and in assay [10] was Active.
